Results: PubChem BioAssay AID552 (SRMLSC, 2006)
Hit rate of the full screen: of about 20,000 compounds, about 10 (0.05%) were called active. Rule as the data show it: active = inhibition above about 40%; inactive = the rest. The sample as a whole holds a higher share of actives than the screen did.

Assay: growth inhibitors of wild type E. coli, primary screen, strain BW25113 wild type, absorbance readout (AID 552);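 also: bacteria exposed to compound for 20 hours at 37 °C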
Settings: OD600, at 10 µM, active compounds read high
Summary of the method: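 Material: bacterial strain in a whole-cell growth screen; Amount: inoculum from a 1:1000 dilution of a 1.5 h subculture; Buffer or medium: LB plus kanamycin 50 µg/mL; Dosing: one dose, 10 µM final; Times: compound exposure of 20 h at 37 °C; Measured by: absorbance at 615 nm as a measure of bacterial growth.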

inhibition, inactive:
Cc1ccc(C(=O)NCC2CCCO2)o1 (configuration not stated) -6.23%
CC(C(=O)N1CCOCC1)N1c2cccc3cccc(c23)S1(=O)=O (configuration not stated) -6.66%
COCCCNC(=O)CSc1nc2ccc(N3CCOCC3)cc2c(=O)n1CCc1ccccc1 1.57%
O=C(c1ccco1)N1CCN(C(=O)C2CC(c3ccc(F)cc3)=NO2)CC1 (configuration not stated) 9.27%
COc1ccccc1-c1nc(C(F)(F)F)c(OC)o1 -5.84%
COc1ccc(CCNS(=O)(=O)c2ccc(C(=O)NCc3ccco3)cc2)cc1OC 8.04%
COCCCN1C(=O)C(=O)/C(=C(/O)c2ccc3c(c2)CC(C)O3)C1c1cccnc1 (configuration not stated) -17.6%
CCN(CC)S(=O)(=O)c1ccc(NC(=O)CN(c2cccc(F)c2)S(C)(=O)=O)cc1 -6.94%
COc1ccccc1-c1cc(C(=O)NCCCn2ccnc2)no1 -4.16%
CCc1nnc(NC(=O)c2ccc(S(=O)(=O)NC3CCCCC3)cc2)s1 -3.77%
Cn1c(=O)n(C)c2cc(C(=O)Nc3ccc4c(c3)OCO4)ccc21 -11.7%
COCCn1c(CN(Cc2ccccc2)Cc2ccccc2)nc2c1c(=O)n(C)c(=O)n2C 12.3%
CCOC(=O)c1cc(NC(=O)c2cccnc2)cc(C(=O)OCC)c1 -7.79%
CC(C)Cc1ccc(S(=O)(=O)N2CCN(C(=O)c3ccco3)CC2)cc1 -19.7%
C/C(N)=C(\C#N)C(=O)NCCc1ccccn1 -3.41%
CCc1ccccc1NC(=O)CSc1nnc([C@@H](NC(=O)OC(C)(C)C)C(C)CC)o1 (some centres not stated) -15.5%
O=C1CSC(c2cccc(F)c2)N1c1ccccc1F (configuration not stated) 6.64%
COc1ccc(OC)c(S(=O)(=O)Nc2ccccc2F)c1 -13.8%
CCN1CCN(C(=O)CN(C)S(=O)(=O)c2ccc(OC)cc2)CC1 -16.9%
Cc1cc(C)nc(NC2=NCC(=O)N2c2ccc(Cl)cc2)n1 1.06%
COc1ccc(CC(NC(C)=O)C(=O)NC2CCN(C(=O)Nc3ccc(C#N)cc3)CC2)cc1OC (configuration not stated) -1.03%
CC1Cn2c(nnc2-c2cccs2)S1 (configuration not stated) -19.2%
O=C(CCN1C(=O)c2ccccc2C1=O)NCCN1CCOCC1 0.59%
COc1ccc(NC(=O)CCNC(=O)Cn2ccc3ccccc3c2=O)c(OC)c1 -0.805%
O=C(Nc1cccnc1)c1ccc2c(c1)OCO2 6.74%
COc1c(C(=O)N2CCCC2)ccc2ccccc12 -8.42%
Cc1ccc(NC2=NC(c3ccccc3)n3c(nc(C)cc3=O)N2)cc1 (configuration not stated) -1.73%
CC(=NCc1ccc2c(c1)OCO2)C1=C(O)c2ccccc2C1=O 5.88%
Cc1ccc(C(=O)N2CCCCCC2)cc1Br -8.59%
Cc1nn(CC(=O)Nc2ccc3c(c2)nc(CN2CCCCC2)n3C)c(=O)c2ccccc12 2.04%
C=CCNC(=O)CSc1nc2sc(C)c(C)c2c(=O)[nH]1 -0.815%
O=C(OCC(O)C(O)COC(=O)c1ccccc1)c1ccccc1 (configuration not stated) -18.9%
CCc1cc(Br)ccc1NC(=O)C1CCCO1 (configuration not stated) -16.5%
Cc1cc(C(F)(F)F)nn1CC(=O)N1CCCC1 3.35%
CCCOc1ccccc1-c1nc(SCCC(=O)O)n[nH]1 -18.4%
CCOC(=O)c1cnc2sccn2c1=O -15.3%
Cc1cc(C)nc(NC(=O)C(C)N2C(=O)c3ccccc3C2=O)n1 (configuration not stated) -17.9%
CCOC(=O)CSc1nnc(CNC(=O)c2cccs2)n1-c1cc(OC)ccc1OC 6.52%
CC1CCCC(N2CCN(C(=O)c3ccc(F)cc3)CC2)C1 (configuration not stated) 8.12%
COCCCn1c(CCC(=O)O)ccc1-c1ccc(F)cc1 -9.43%
Cc1cc(Cl)ccc1N1C(=O)CC(SCCC(=O)O)C1=O (configuration not stated) 0.27%
COC(=O)c1ccc(C2CC(=O)Nc3cc(OC)c(OC)cc32)cc1 (configuration not stated) -20.6%
